ChEMBL document CHEMBL1157128, “Silica-supported fluoroboric acid (HBF(4)-SiO(2)) catalyzed highly productive synthesis of thiomorpholides as activators of l-asparaginase as well as the antioxidant agent” (Bioorg Med Chem, 2010)
Activity calls are given as the source filed them. The rule behind the calls is not given here.

What was measured:
[1] = tested on: Radical scavenging activity; assay: Antioxidant activity assessed as DPPH free radical scavenging activity at 1 mM/ml after 30 mins; assay type: functional
Outline: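 DPPH scavenging assay. 1 mM compound stock was mixed with DPPH in methanol (0.5 mL, 0.3 mM) in a 3 mL total mixture and left at room temperature for 30 min. Absorbance was read at 520 nm. Percent activity was calculated as [1 − OD test/OD control] × 100. BHA served as standard.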

[2] = tested on: L-asparaginase (Erwinia carotovora); assay: Binding affinity to Erwinia carotovora L-asparaginase by spectrophotometry; conditions: Pectobacterium carotovorum
[3] = tested on: L-asparaginase (Erwinia carotovora); assay: Ratio of Vmax to Km for Erwinia carotovora L-asparaginase by Lineweaver-Burke plot; conditions: Pectobacterium carotovorum

Compound	Activity [1]	Activity [2]	KA [2]	Vmax/Km [3]
S=C(Cc1ccccc1)N1CCOCC1	24.3%			
Nc1ccccc1CC(=S)N1CCOCC1	0%			
S=C(Cc1ccc(OCc2ccccc2)cc1)N1CCOCC1	25.9%			
Cc1ccc(CC(=S)N2CCOCC2)cc1	21.6%			
COc1ccc(CC(=S)N2CCOCC2)cc1OC	32.6%	Active	0.985 µM	13.3
S=C(Cc1ccc2ccccc2c1)N1CCOCC1	0%			
Oc1ccccc1CC(=S)N1CCOCC1	36.1%		0.625 µM	4.04
S=C(Cc1ccc(Br)cc1)N1CCOCC1	0%			
COc1ccc(O)c(C(C)(C)C)c1.COc1ccc(O)cc1C(C)(C)C	72.3%			
O=[N+]([O-])c1ccc(CC(=S)N2CCOCC2)cc1	0%			
S=C(Cc1ccco1)N1CCOCC1	0%			
COc1ccc(CC(=S)N2CCOCC2)cc1	24.3%	Active	0.0851 µM	6.25
S=C(CCCc1ccccc1)N1CCOCC1	0%			
